thrombin 1536 = blocks human thrombin protease activity; alpha-thrombin, Boc-VPR-AMC fluorogenic substrate cleavage; AID 1046; P00734; hit rate 0.26% among 220,000; inhibition, % at 5 µM;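 active = inhibition at or above 40%; inactive = inhibition below 40%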;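 also: 0% = enzyme with no compound and 100% = wells without enzyme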
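Assay system: human alpha-thrombin enzyme. Reagent: Boc-VPR-AMC substrate, 15 µM final. Compound dosing: one concentration per compound, 5 µM, with 0.2% DMSO. Incubation: room-temperature reaction. Technique: AMC fluorescence, 355/460 nm. Measure: % inhibition relative to enzyme controls and enzyme-free blanks.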
FXIIa inh 1536 = inhibitors of human coagulation factor XIIa. purified FXIIa, Boc-QGR-AMC fluorogenic substrate, 2 h. inhibition, % at 5 µM. hit rate 0.3% among 220,000. AID 800; in the data active = inhibition above about 40%;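 also: 0% = enzyme with no compound and 100% = blank without enzyme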
STAT3 act-1 = STAT3 signaling activation; U3A cells, IL-6 STAT3-luciferase reporter, luminescence; 100% = signal with IL-6 EC80 alone; activation (% of control), % at 5.6 µM; hit rate 0.91% among 190,000; AID 871;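 active = activation above the screen-wide mean of compound activation plus 3 SD, cut at about 130% in these data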;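 also: 0% = background luminescence of wells with medium and substrate only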
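System – human U3A cells carrying STAT3-luciferase construct · Probe or stimulus – Interleukin-6, 33 ng/mL · Schedule – compound 1 h, then IL-6 6 h at 37 °C · Signal – luminescence from STAT3-driven luciferase reporter · Evaluation – percent of IL-6-only median luminescence · Benchmarks – IL-6-only high control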
AHR activator = human AHR activation; hit rate 2.5% among 320,000; activation, % at 5 µM; AHR-responsive luciferase reporter cells, luminescence; P35869; AID 2796; in the data active = activation above about 47%;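 also: 0% = vehicle wells and 100% = reference agonist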
FXIa inh 1536 = factor XIa (human) inhibition | P03951 | purified FXIa, Boc-Glu-Ala-Arg-AMC fluorogenic substrate | inhibition, % at 5 µM | hit rate 0.14% among 220,000 | AID 798;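 active = inhibition of at least 40%; inactive = inhibition below 40%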;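 also: fluorescence of freed AMC excited at 355 nm; 0% = enzyme without compound and 100% = no enzyme blank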
hK5 inh = kallikrein 5 (human) inhibition. recombinant hK5, fluorogenic AMC substrate cleavage. AID 873. hit rate 0.59% among 210,000. inhibition, % at 5 µM;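 active = inhibition of 40% or more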;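 also: 0% = enzyme controls without compound and 100% = no-enzyme blanks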
STAT3 act-2 = STAT3 activation, confirmation assay. shares compounds with STAT3 act-1. U3A STAT3-luciferase reporter, IL-6 potentiation, luminescence; U3A cells lack STAT1; 100 means same as IL-6 alone. potentiation (% of control), % at 5.7 µM. hit rate 64% among 1,200. AID 1267;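 active = percent activation of the STAT3 luciferase reporter above a set limit taken from the earlier primary screen, cut at about 130% in these data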;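 also: 0% = background signal of medium plus substrate and 100% = median of IL-6 with DMSO wells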
NFkB act 2 = activates NF-kappaB, counter-screen to STAT3 activators; shares compounds with STAT3 act-1; human cells, NF-kappaB reporter activation; activation (% of control), % at 5.7 µM; hit rate 11% among 1,200; in the data active = activation above about 120%;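 also: reporter induced by TNF-alpha stimulation; 100% = median of stimulated DMSO wells and 0% = no signal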
STAT1 act STAT3c = STAT1 activation in STAT3 activator counter-screen; shares compounds with STAT3 act-1; NIH 3T3 STAT1-luciferase reporter, IFN-gamma, luminescence; activation (% of control), % at 5.7 µM; hit rate 13% among 1,200; AID 1318;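 active = activation above the solvent-only control well mean plus 3 SD, set per screening run, cut at about 120% in these data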;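 also: 100% = IFN-gamma with DMSO median signal so 100% means no change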
AHR act confirm = human AHR activation, confirmation | shares compounds with AHR activator | human cells, AHR-responsive luciferase reporter, luminescence | activation, % at 9 µM | hit rate 87% among 2,300 | AID 2845; in the data active = activation above about 49%;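 also: HepG2 hepatoma cells carrying a DRE-driven firefly luciferase reporter; 0% = vehicle wells and 100% = reference agonist wells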
PXR counter = PXR activation, counter-screen for AHR activators; shares compounds with AHR activator; cell-based PXR reporter, luciferase luminescence; activation, % at 11.6 µM; hit rate 88% among 2,300; AID 434939; in the data active = activation above about 11%;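 also: human hepatoma DPX-2 cells expressing full-length human PXR; 0% = DMSO and 100% = reference agonist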
The depositor's hits bear a star. Hits are enriched below; roughly 3.5% of the tested compounds scored in any of these assays.

`Cc1ccc(Nc2nc(NCCO)nc3c2cnn3C)cc1Cl` gave AHR activator 80.5*, AHR act confirm 120.0* and PXR counter 15.7*.
Screening Cc1ccc(-c2cc(C(F)F)n3ncc(C(=O)Nc4ccc(S(=O)(=O)Nc5ccccc5C)cc4)c3n2)cc1 returned thrombin 1536 0.7, FXIIa inh 1536 21.4, STAT3 act-1 104.3, AHR activator 3.4, FXIa inh 1536 17.3 and hK5 inh -23.6.
Screening COC(=O)c1sccc1NC(=O)c1ccc(C(C)C)cc1 returned AHR activator 95.4*, AHR act confirm 96.9* and PXR counter 14.8*.
CCn1c(=O)c(C)nn2c3ccccc3nc12 was read as thrombin 1536 -4.9, FXIIa inh 1536 5.7, STAT3 act-1 96.9, AHR activator -2.0, FXIa inh 1536 -0.5 and hK5 inh -0.8.
For O=C(CSc1nc(-c2ccccc2)c(-c2ccccc2)[nH]1)N1CCN(S(=O)(=O)c2ccccc2)CC1 the results were thrombin 1536 -0.2, FXIIa inh 1536 10.7, STAT3 act-1 94.2, AHR activator -4.0, FXIa inh 1536 -5.0 and hK5 inh -6.2.
Screening COc1ccccc1Nc1nc(N)nc(-c2cc3ccccc3o2)n1 returned thrombin 1536 2.3, FXIIa inh 1536 19.1, STAT3 act-1 98.2, AHR activator 84.7*, FXIa inh 1536 9.8, hK5 inh -4.0, AHR act confirm 20.9 and PXR counter 46.0*.
CCOC(=O)C1(Cc2ccc(OC)cc2)CCN(C(=O)c2cc3ccccc3[nH]2)CC1 was read as thrombin 1536 -9.2, FXIIa inh 1536 2.9, STAT3 act-1 156.5*, AHR activator 104.7*, FXIa inh 1536 -3.7, hK5 inh -2.1, STAT3 act-2 147.5*, NFkB act 2 109.2, STAT1 act STAT3c 116.6, AHR act confirm 89.4* and PXR counter 40.3*.
Screening C/C(=N\NC(=O)c1ccncc1)c1cccc(NC(=O)c2ccc(C(C)(C)C)cc2)c1 returned AHR activator 1.0.
`Cc1ccc(C(=O)NC(=S)N2CCCC2)cc1` gave AHR activator 8.0.
`CC(Oc1ccccc1C(N)=O)C(=O)Nc1ccc(S(=O)(=O)N2CCCC2)cc1` (stereo unspecified) gave AHR activator -1.3.
Cc1ccc(-n2nc3c(c2NC(=O)c2ccc(S(=O)(=O)N4CCOCC4)cc2)CSC3)c(C)c1 was read as thrombin 1536 -3.9, FXIIa inh 1536 9.7, STAT3 act-1 108.1, AHR activator -0.5, FXIa inh 1536 3.0 and hK5 inh -3.7.
For O=C(CN1C(=O)CCC1=O)Nc1cccc2c1C(=O)NC2=O the results were thrombin 1536 -3.4, FXIIa inh 1536 4.5, STAT3 act-1 118.4, AHR activator 7.6, FXIa inh 1536 -3.7 and hK5 inh 0.5.
COc1ccc(OC)c(NC(=O)CS(=O)(=O)c2cn(CC(=O)N3CCOCC3)c3ccccc23)c1 was read as AHR activator -3.2.
For COc1cc(C)nc(Nc2nc(C)c(C(C)=O)s2)n1 the results were thrombin 1536 -4.5, FXIIa inh 1536 15.1, STAT3 act-1 90.5, AHR activator 108.4*, FXIa inh 1536 2.4, hK5 inh -24.4, AHR act confirm 37.8 and PXR counter 11.1*.

From PubChem
